Experimental data collected from several papers.
Compare with care: the assays were run in different laboratories.
Target: Mitogen-activated protein kinase kinase kinase 2 (MAP3K2, Homo sapiens, UniProt Q9Y2U5)
Residues used in one study (Q9Y2U5 1-619): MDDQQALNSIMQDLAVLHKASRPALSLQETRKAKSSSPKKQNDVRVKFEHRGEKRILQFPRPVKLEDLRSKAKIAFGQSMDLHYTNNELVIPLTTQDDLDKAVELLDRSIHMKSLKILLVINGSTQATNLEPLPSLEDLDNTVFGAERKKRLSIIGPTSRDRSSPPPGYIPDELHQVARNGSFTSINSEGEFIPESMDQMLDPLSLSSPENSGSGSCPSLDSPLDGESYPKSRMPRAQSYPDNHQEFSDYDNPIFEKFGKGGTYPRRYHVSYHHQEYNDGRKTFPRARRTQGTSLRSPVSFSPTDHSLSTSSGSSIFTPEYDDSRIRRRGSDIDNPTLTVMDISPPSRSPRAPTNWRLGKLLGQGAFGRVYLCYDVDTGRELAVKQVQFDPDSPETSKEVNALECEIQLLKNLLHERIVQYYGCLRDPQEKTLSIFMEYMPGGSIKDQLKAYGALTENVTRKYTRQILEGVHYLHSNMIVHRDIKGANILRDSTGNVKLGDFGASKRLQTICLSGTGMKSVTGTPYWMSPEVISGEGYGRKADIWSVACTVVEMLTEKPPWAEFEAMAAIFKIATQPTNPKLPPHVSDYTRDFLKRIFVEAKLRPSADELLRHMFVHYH

SMILES	assay	conditions	remaining binding [%]
O=C(Nc1cccnn1)N1CC(C/C=C/c2cncc(Oc3ccc(C(F)(F)F)cn3)n2)C1	cell-free assay, competition with immobilised ligand	1 µM	79
O=C(c1ccc(Nc2ncc(Cl)c(-c3ccc(Cl)s3)n2)cc1)N1CCC(N2CCCC2)CC1	binding, competition with immobilised ligand	1 µM	4.9
c1cnn2ncc(-c3ccnc(N4CCC45COC5)n3)c2c1	binding	1 µM	58
O=C(Nc1c[nH]nc1C(=O)NC1CCNCC1)c1cc(F)cc(F)c1	binding, competition with immobilised ligand	1 µM	94
N[C@@H]1CCN(c2nccc(-c3cnn4ncccc34)n2)C1	binding	1 µM	100
O=C(Nc1ccc(Oc2ccc(F)cc2)cc1)N1CCc2ncccc2[C@H]1c1ccc(F)cc1	cell-free assay, competition with immobilised ligand	1 µM	89
CN(C)c1nccc(-c2cnc3ncccn23)n1	binding	1 µM	73
FC(F)(F)Oc1cccc(-c2cnc3ccc(-c4ccncc4)nn23)c1	cell-free assay, competition with immobilised ligand	5 µM	79
CN(C)c1ncc(F)c(-c2cnn3ncccc23)n1	binding	1 µM	81
O=S(=O)(NC1CCC(c2cc(F)ccc2F)(S(=O)(=O)c2ccc(Cl)cc2)CC1)C(F)(F)F (stereo not drawn)	cell-free assay, competition with immobilised ligand	1 µM	98
O=C(c1ccc(Nc2ncc(Cl)c(-c3cc4ccccc4s3)n2)cc1)N1CCC(N2CCCC2)CC1	binding, competition with immobilised ligand	1 µM	20
CNC(=O)[C@@H]1CC[C@@H](n2c(-c3ccc4cnccc4c3)nc3ccc(C(=O)NCc4cccc(C(N)=O)c4)cc32)C1	binding, competition with immobilised ligand	1 µM	86
C[C@H]1CCN(c2nccc(-c3cnn4ncccc34)n2)C1	binding	1 µM	81
c1ccc(N2CCN(Cc3nc4ccccc4[nH]3)CC2)nc1	binding, competition with immobilised ligand	1 µM	100
COc1cnc(Nc2cccc(S(N)(=O)=O)c2)nc1N1CCN(c2ccccc2)C(=O)C1	binding, competition with immobilised ligand	1 µM	74
C=CC(=O)N1CCC(C(=O)NCC(=O)N2CCN(c3nc(-c4cnc(N)nc4C(F)F)nc(N4CCOCC4)n3)CC2)CC1	binding, competition with immobilised ligand	1 µM	69
CC1CCCN1c1nccc(-c2cnn3ncccc23)n1 (stereo not drawn)	binding	1 µM	98
O=C(O)[C@@H]1[C@@H](Cn2nnc3ccccc3c2=O)CC[C@H]1C(=O)c1ccc(OCCC2CCOCC2)cc1	cell-free assay, competition with immobilised ligand	1 µM	100
C[C@@H](c1ccc(-n2cnc3c(N)ncnc32)cc1)N1CCc2nn(C)c(Cc3ccccc3)c2C1=O	binding, competition with immobilised ligand	0.1 µM	57
Cc1c(NC(=O)c2cc(C(N)=O)nc3cc(F)ccc23)c(C(F)(F)F)nn1Cc1ccc(C(C)(C)C)cc1	cell-free assay, competition with immobilised ligand	1 µM	100
O=C(NCCCN1CCOCC1)c1ccc(Nc2ncc(Cl)c(-c3ccc(Cl)s3)n2)cc1	binding, competition with immobilised ligand	1 µM	2.3
